Compound activity from PubChem BioAssay.
STEP block = STEP phosphatase inhibitors, primary screen, biochemical, fluorescence intensity, uHTS; Tyrosine-protein phosphatase non-receptor type 5 (Homo sapiens), P54829; recombinant STEP, OMFP fluorogenic substrate; inhibition, % at 20 µM; 0.25% of 360,000 active; AID 588621, 2011;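 active means inhibition at 20 µM, scaled per plate between control wells, above about 37%, limit read from the data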;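 further: 0% = DMSO with enzyme and substrate and 100% = substrate only without enzyme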
Target sequence (P54829 whole entry, looked up): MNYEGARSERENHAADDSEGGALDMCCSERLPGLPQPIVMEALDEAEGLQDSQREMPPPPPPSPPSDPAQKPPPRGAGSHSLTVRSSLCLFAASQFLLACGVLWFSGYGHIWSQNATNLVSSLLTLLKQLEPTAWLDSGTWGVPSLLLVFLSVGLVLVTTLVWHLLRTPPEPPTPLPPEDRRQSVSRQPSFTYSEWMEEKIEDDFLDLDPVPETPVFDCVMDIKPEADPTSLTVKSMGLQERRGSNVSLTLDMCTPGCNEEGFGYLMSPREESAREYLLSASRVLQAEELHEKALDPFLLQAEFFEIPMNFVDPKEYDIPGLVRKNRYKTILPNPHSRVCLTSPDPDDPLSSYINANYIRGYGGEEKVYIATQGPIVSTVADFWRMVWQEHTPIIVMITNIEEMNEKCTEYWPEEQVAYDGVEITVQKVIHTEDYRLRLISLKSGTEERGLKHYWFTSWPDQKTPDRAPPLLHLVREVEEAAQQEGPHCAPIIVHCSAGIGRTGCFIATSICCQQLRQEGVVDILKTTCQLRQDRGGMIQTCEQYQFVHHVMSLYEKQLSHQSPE
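material = STEP tyrosine phosphatase | reagent = fluorogenic phosphatase substrate OMFP at 25 µM final | doses = single compound dose of 20 µM, 1% DMSO final | schedule = 20 min reaction, room temperature, in the dark | measured by = fluorescence, 480/540 nm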
GRK2 aptamer HTS = compounds blocking aptamer binding on GRK2 – biochemical, human GRK2, bead flow cytometry, HTS, primary screen; Beta-adrenergic receptor kinase 1 (Homo sapiens), P25098; FAM-aptamer displacement from GRK2; inhibition of aptamer binding, % at 10 µM; 0.59% of 330,000 active; AID 488847, 2010;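 active means inhibition of aptamer binding above 40%, roughly 3 SD of noise, on plates passing a quality check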;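 further: median bead fluorescence of bound FAM aptamer so fluorescent compounds give negative values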
DNMT1 block = human DNMT1 methyltransferase inhibitors, primary screen, biochemical, molecular beacon, fluorescence, HinP1I cleavage, uHTS; DNA (cytosine-5)-methyltransferase 1 (Homo sapiens), P26358; inhibition (reported as % activation of signal), % at 10 µM; 0.83% of 360,000 active; AID 588458, 2011; in the data active means inhibition above about 50%
SUMO1 PPI mod = modulators of SUMO1 protein-protein interactions, primary screen, biochemical, uHTS. Small ubiquitin-related modifier 1 (Homo sapiens), P63165. SUMO1 binding to a labelled peptide, TR-FRET, 1 h. inhibition, % at 20 µM. 0.33% of 360,000 active. AID 602429, 2012; in the data active means inhibition above about 37%
LMPTP block = LMPTP phosphatase inhibitors, primary screen, biochemical, fluorescence intensity, uHTS; 0.22% of 360,000 active; inhibition, % at 20 µM; recombinant LMPTP-A, OMFP fluorogenic substrate;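 active means compounds that cut the enzyme signal by at least half of the control window in the single-dose screen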;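 further: plate controls were DMSO wells with enzyme plus substrate for no effect and substrate without enzyme for full effect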
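Buffer or medium: Bis-Tris pH 6.0, DTT, detergent; Assay system: LMPTP-A enzyme; Quantity: 0.625 nM enzyme; Detection: endpoint fluorescence intensity; Times: 50 min dark incubation at room temperature; Controls: substrate-only low control, DMSO enzyme-plus-substrate high control; Doses: single 20 µM dose; Read-out: percent inhibition versus substrate-only and uninhibited controls; Reagent: 400 µM OMFP.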
Scp1 inh = Scp-1 phosphatase inhibitors, primary screen, biochemical, colorimetric, uHTS; Carboxy-terminal domain RNA polymerase II polypeptide A small phosphatase 1 (Homo …; Recombinant Scp1, phosphopeptide, malachite green phosphate absorbance; inhibition, % at 20 µM; 0.88% of 340,000 active; AID 493091, 2011;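 active means inhibition above about 50% at 20 µM, limit read from the data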;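 further: plate controls were DMSO wells with enzyme for no effect and wells lacking enzyme for full effect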
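Assay system: SCP-1 catalytic fragment, aa 76-261 | Buffer or medium: Tris acetate buffer pH 5.5 with MgCl2 and Tween-20 | Compound: One concentration, 20 µM, with 1.0% DMSO | Also added: Phospho 17-mer peptide substrate | Signal: Absorbance at 630 nm | Incubation: 45 min enzyme reaction at room temperature | Measure: % inhibition of SCP-1 phosphate liberation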
Scp1 confirm = Scp-1 phosphatase inhibitors, retest, confirmation, biochemical, colorimetric, single concentration. inhibition, % at 20 µM. recombinant SCP-1 catalytic domain, phosphate release, malachite green absorbance. 61% of 2,500 active. shares compounds with Scp1 inh;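 further: plate controls were DMSO with enzyme for no effect and buffer wells lacking enzyme for full effect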
Scp-1 MG ctr = colorimetric readout interference by compounds, confirmation, artefact control for Scp-1 inhibitor project, biochemical, single concentration | shares compounds with Scp1 inh | Colorimetric interference counterscreen, malachite green absorbance 630 nm | apparent inhibition (interference), % at 20 µM | 2,500 tested, under 10 active | AID 540313, 2011;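 further: compounds added after enzyme reaction finished so only phosphate colour detection is probed; plate controls were DMSO wells with completed Scp-1 reaction for no effect and substrate wells lacking enzyme for full effect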
Scp-1 Tm shift = Scp-1 binding by thermal shift, confirmation, orthogonal assay for Scp-1 inhibitor project, biophysical, differential scanning fluorimetry; shares compounds with Scp1 inh; Recombinant SCP1, Sypro Orange thermal shift Tm; thermal shift relative to vanadate control, % at 40 µM; 25% of 1,500 active;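 active means substances whose mean melting-temperature shift, as a percentage of the reference inhibitor's shift, reaches about 5.3%, limit read from the data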;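 further: 0% = Tm of DMSO wells and 100% = Tm with sodium orthovanadate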
DNMT1 inh conf = DNMT1 methyltransferase inhibitor retest, confirmation, biochemical, molecular beacon, fluorescence, single concentration. shares compounds with DNMT1 block. DNMT1 molecular beacon HinP1I cleavage. inhibition, % at 10 µM. 8% of 2,300 active. AID 602385, 2012;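 active means average inhibition of at least 30% in the single-concentration confirmation test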
DNMT1 interf = counter-screen for DNMT1 inhibitors: spectral interference | shares compounds with DNMT1 block | DNMT1 molecular beacon spectral interference counterscreen, fluorescence 485/520 | activation (fluorescence interference), % at 10 µM | 1% of 2,300 active;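 active means activation of at least 30% at 10 µM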;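 further: DNMT1 catalytic domain with a HinP1I cleavage step and a FAM/dabcyl DNA beacon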
STEP conf = STEP phosphatase inhibitor hit confirmation, biochemical, fluorescence intensity, single concentration; shares compounds with STEP block; recombinant STEP, OMFP fluorogenic substrate; inhibition, % at 20 µM; 32% of 520 active; AID 623866, 2012; call rule not given here;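 further: 0% = enzyme with substrate plus DMSO and 100% = substrate without enzyme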
The depositor's hits bear a star; . = not tested or not shown. Rows were chosen to be rich in hits. Some 2.1% of all compounds tested hit in one or more screens of this group.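 How the source made its calls, unless noted: active means inhibition of at least 30% at 20 µM; inactive means the rest.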

SMILES	STEP block	GRK2 aptamer HTS	DNMT1 block	SUMO1 PPI mod	LMPTP block	Scp1 inh	Scp1 confirm	Scp-1 MG ctr	Scp-1 Tm shift	STEP conf	others
CC1=C(C(=O)OC(C)C)C(c2ccc(Cl)cc2)n2c(s/c(=C\c3ccc(OCC(=O)O)cc3)c2=O)=N1 (stereo not given)	10.7	0.0	85.7*	97.0*	11.8	56.5*	49.5*	-22.2	4.3	51.6*
O=C(Nc1ccc2oc(-c3ccccc3F)nc2c1)c1ccc([N+](=O)[O-])o1	99.2*	0.0	107.9*	98.5*	89.8*	101.1*	94.6*	-7.3	-5.9	16.2	DNMT1 inh conf=5.7;DNMT1 interf=-4.9
CN(C)c1ccc(/C=C/c2cc[n+]([O-])cc2)cc1	.	0.0	.	.	.	.	.	.	.	.
Cc1cc(=O)oc2cc(NC(=O)c3ccc(OC(F)F)cc3)ccc12	84.3*	0.0	28.3	-0.6	41.2	87.1*	79.5*	-11.8	-5.6	12.6
O=C(CC[C@H]1O[C@@H](n2ccc(=O)[nH]c2=O)[C@H](O)[C@@H]1O)N[C@@H](Cc1ccccc1)C(=O)NCc1ccccc1	-2.0	.	3.4	1.2	-1.8	.	.	.	.	.
CCn1c(=O)c2cc(C(=O)NCCCOC)sc2c2ccccc21	0.7	0.0	-0.5	-14.1	1.2	-0.5	.	.	.	.
Cn1c(SCC(=O)c2ccc(O)c(O)c2)nnc1-c1ccccc1	1.2	1.0	4.7	-0.2	7.9	-4.0	.	.	.	.
Cc1cc(C(=O)N/N=C/c2ccc(-c3cccc(Cl)c3Cl)o2)n[nH]1	61.1*	0.0	52.3*	-0.5	49.1	61.1*	87.7*	-4.9	2.0	0.5	DNMT1 inh conf=17.5;DNMT1 interf=3.4
OC(c1ccc(Cl)c(F)c1)c1ncc(-c2cccc(F)c2)[nH]1 (stereo not given)	-3.9	.	-8.9	-3.4	1.5	.	.	.	.	.
Cc1cc(=O)oc2cc(NC(=O)c3cccc(F)c3)ccc12	91.4*	0.0	58.3*	13.2	29.6	62.8*	35.4*	-17.0	-28.2	14.8	DNMT1 inh conf=0.3;DNMT1 interf=-0.3
COc1cc(/C=C(\C#N)c2nc3ccccc3[nH]2)ccc1OC(=O)c1ccco1	3.2	7.0	-2.6	-5.7	5.2	0.0	.	.	.	.
C/C(=C\CNc1ncnc2nc[nH]c12)CO	-0.4	0.0	2.2	4.9	-1.5	12.2	.	.	.	.
